# Only some compounds are listed: those with a hit (about 3% of all), similar ones and a draw of the others.
# CendR NRP1 mod: modulators of CendR peptide binding to NRP-1, primary screen, biochemical, fluorescence polarization, uHTS | Neuropilin-1 (Homo sapiens), O14786 | FAM-RPARPAR peptide binding to NRP-1 | inhibition, % at 25 µM | 360,000 compounds, 0.85% hits;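 active means inhibition or corrected inhibition above about 18%, plus a signal ratio from 0.5 to 1.5, limit read from the data, passing the limit was not always enough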
# proKLK7 act: proKLK7 zymogen activators, primary screen, biochemical, fluorescence intensity; Kallikrein-7 (Homo sapiens), P49862; 370,000 compounds, 0.9% hits; AID 652039, 2013; activation, % at 7 µM; purified proKLK7, EDANS-DABCYL substrate fluorescence; 100% is mature enzyme control, 0% vehicle;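 active means activation above the mean of all tested compounds plus 3 SD, computed per campaign excluding outliers beyond control limits, cut at about 13% in these data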
# Tn6 DDE FP: inhibitors of Tn6 peptide binding to fibrin DD(E), primary screen, biochemical, fluorescence polarization, human fibrin, Tn6 probe; Fibrin DD(E) TRITC-Tn6 fluorescence polarization displacement; 370,000 compounds, 0.21% hits; inhibition, % at 8.3 µM;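 active means inhibition above a per-campaign cutoff: mean of compounds within control limits plus 3 SD, cut at about 15% in these data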;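 further: 0% = median of all compound wells on the plate and 100% = blocking peptide control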
# PLC-beta3 inh: human PLC-beta3 inhibitors, primary screen, biochemical, fluorescence | Purified PLC-beta3, fluorogenic substrate | AID 720704, 2013 | inhibition, % at 12.2 µM | 370,000 compounds, 0.18% hits; in the data active means inhibition above about 11%;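 further: 0% = median of compound wells on plate and 100% = full blocker control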
# PLC-gamma1 inh: PLC-gamma1 enzyme inhibitors, primary screen, biochemical, fluorescence, purified enzyme; 1-phosphatidylinositol 4,5-bisphosphate phosphodiesterase gamma-1 (Homo sapiens), P19174; fluorogenic substrate; inhibition, % at 12.2 µM; 370,000 compounds, 0.84% hits; in the data active means inhibition above about 9.5%
# Target sequence (P19174 whole entry, looked up): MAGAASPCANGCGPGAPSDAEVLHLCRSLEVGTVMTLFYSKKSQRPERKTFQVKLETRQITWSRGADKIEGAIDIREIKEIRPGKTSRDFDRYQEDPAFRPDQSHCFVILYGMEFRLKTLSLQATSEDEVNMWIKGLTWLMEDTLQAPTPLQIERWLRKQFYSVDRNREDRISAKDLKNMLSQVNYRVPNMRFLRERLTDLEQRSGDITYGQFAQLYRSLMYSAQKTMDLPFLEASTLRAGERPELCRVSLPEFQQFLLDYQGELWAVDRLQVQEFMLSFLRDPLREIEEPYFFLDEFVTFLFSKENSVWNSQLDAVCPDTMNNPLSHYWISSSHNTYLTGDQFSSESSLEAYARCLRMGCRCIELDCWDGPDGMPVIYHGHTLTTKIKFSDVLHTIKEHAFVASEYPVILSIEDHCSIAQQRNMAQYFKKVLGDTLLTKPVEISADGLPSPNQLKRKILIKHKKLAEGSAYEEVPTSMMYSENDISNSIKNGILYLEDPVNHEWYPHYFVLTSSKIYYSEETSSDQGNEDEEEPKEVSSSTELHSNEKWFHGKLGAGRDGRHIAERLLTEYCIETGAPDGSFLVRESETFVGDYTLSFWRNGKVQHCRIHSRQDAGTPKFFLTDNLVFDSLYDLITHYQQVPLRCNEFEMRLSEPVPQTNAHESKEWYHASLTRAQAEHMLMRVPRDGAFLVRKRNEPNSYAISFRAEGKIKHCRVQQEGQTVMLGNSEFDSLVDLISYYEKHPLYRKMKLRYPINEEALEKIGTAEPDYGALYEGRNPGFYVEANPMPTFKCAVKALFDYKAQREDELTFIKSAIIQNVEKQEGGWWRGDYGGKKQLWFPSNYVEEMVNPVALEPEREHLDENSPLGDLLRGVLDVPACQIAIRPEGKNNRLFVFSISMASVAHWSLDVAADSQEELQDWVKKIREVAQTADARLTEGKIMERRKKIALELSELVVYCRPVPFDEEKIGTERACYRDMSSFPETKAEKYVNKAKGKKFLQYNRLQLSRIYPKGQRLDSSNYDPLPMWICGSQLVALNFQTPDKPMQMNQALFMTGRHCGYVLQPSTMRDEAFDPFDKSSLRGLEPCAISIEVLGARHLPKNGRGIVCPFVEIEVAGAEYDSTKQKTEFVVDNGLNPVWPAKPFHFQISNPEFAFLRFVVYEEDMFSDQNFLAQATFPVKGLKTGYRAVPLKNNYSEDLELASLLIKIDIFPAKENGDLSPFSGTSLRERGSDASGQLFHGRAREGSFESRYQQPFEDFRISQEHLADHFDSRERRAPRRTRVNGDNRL
# DDE Tn7 FP inh: inhibitors of Tn7 peptide binding to fibrin DD(E), primary screen, biochemical, fluorescence polarization, human fibrin, Tn7 probe; FP displacement of FITC-Tn7 peptide from fibrin DD(E); 0% = median of compound wells per plate; inhibition, % at 8.3 µM; Fibrinogen beta chain (Homo sapiens), P02675; 370,000 compounds, 0.13% hits; AID 720508, 2013;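 active means inhibition above the mean of compounds falling within the control limits plus 3 SD of them, cut at about 14% in these data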;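 further: 0% = plate median of compound wells and 100% = 10 µM Aha-Tn7 peptide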
#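 Assay system: human fibrin DD(E). Input: DD(E) 2 µM final. Medium: Tris buffer with calcium and detergent, pH 7.8. Compound dosing: single point at 8.3 µM. Timing: 10 min plus 3 h, room temperature. Technique: fluorescence polarization of the labelled Tn7 tracer. Read-out: percent inhibition. Replicates: singlicate testing.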
# Starred values were filed as active, the others as inactive; i = inactive; nt = no result shown.
SMILES,CendR NRP1 mod,proKLK7 act,Tn6 DDE FP,PLC-beta3 inh,PLC-gamma1 inh,DDE Tn7 FP inh
COC(=O)[C@@]1(Cc2ccc(OC)cc2)[C@H]2c3cc(C(=O)N4CCCC4)n(CCN4CCOCC4)c3C[C@H]2CN1C(=O)c1ccccc1,22.9*,0.4,0.5,-4.0,-1.7,2.5
COc1ccccc1CN1CC(C(=O)N(C)CCc2ccccn2)CCC1=O (stereo unspecified),-1.6,0.7,0.0,13.3*,5.6,4.2
COc1ccc([C@H]2CC(=O)C=C(c3ccccc3C(F)(F)F)C2)cc1,28.7*,0.1,0.6,-6.9,-6.0,4.1
CNC(=S)NNC(=O)c1ccc(=O)n(Cc2ccc(Cl)cc2Cl)c1,3.0,-1.1,-1.9,3.7,-0.9,-4.4
Cc1c2c(n3c(nc4ccccc43)c1C#N)N(CCN1CCOCC1)CC2,-11.5,9.1,-1.0,-301.7,-217.1,-5.2
Cc1ccc(S(=O)(=O)N2CCC(C(N)=O)CC2)cc1[N+](=O)[O-],27.2*,-0.7,1.4,-7.8,-9.3,-6.7
COc1cccc(/C=C/C(=O)Nc2cccc(C(C)=O)c2)c1OC,-23.2,-0.4,-7.3,-49.4,-39.1,-1.0
COC(=O)[C@]12C[C@H](CC(=O)NCc3ccccc3)C(=O)N(Cc3ccccc3)C1=C[C@H](C(C)C)O[C@@H]2C1CC1,nt,-0.5,-1.6,4.6,4.2,-2.8
CSc1ccc(/C=C/C(=O)OCC(=O)N2CCN(c3ccccc3)CC2)cc1,8.6,-0.4,-7.6,-10.9,-6.5,4.0
COc1ccc2[nH]c(=O)c(C(c3nnnn3CC3CCCO3)N3CCCCC3)cc2c1 (stereo unspecified),25.5*,0.3,4.6,-7.5,-10.6,-9.6
O=C1c2ccc(Oc3ccc([N+](=O)[O-])cc3)cc2C(=O)N1CCO,9.4,-0.1,9.7,1.6,3.1,1.0
CCCOc1ccc(C2C(C(=O)OC)=CN(CCOC)C=C2C(=O)OC)cc1,27.9*,-1.1,-0.6,i,i,-4.5
CC(C)(C)[C@H]1COC(=O)[C@H](NC(=O)OCC2c3ccccc3-c3ccccc32)C/C=C\C[C@@H](CC(=O)N[C@H](CO)Cc2ccccc2)C(=O)N1,-11.1,0.8,0.6,0.2,0.1,-2.2
Cc1cccc(NC(=O)CSc2nc3sc(C)cc3c(=O)n2C)c1,18.7*,0.2,-6.2,-4.4,6.3,8.0
CSc1ccc(CN2CCCC(CO)(Cc3ccccc3)C2)cc1 (stereo unspecified),2.8,-0.5,5.0,0.8,2.3,4.0
Cc1ccc(NC(=O)C(C)N=C2NS(=O)(=O)c3ccccc32)cc1F (stereo unspecified),21.0*,-0.5,1.6,-7.5,-0.4,1.9
COCO[C@@H]1CC(CO)=C[C@H]2OCO[C@H]21,nt,nt,-3.1,0.8,-0.5,2.6
Cc1nc2ccc(S(=O)(=O)NCC(=O)NCc3ccc(F)cc3)cc2s1,nt,-0.3,-0.9,-5.3,0.0,11.0
COc1cc2c(cc1OC)C(=S)NC1(CCCC1)C2,-0.3,0.6,-7.2,-0.1,-1.3,-2.7
CCCN(CC1CC1)c1nc(C)nc2c1nnn2Cc1ccccc1,nt,0.1,-0.3,5.0,3.0,-4.1
O=C(COc1ccccc1Br)N1CCN(C(=O)c2cccs2)CC1,2.9,0.0,2.8,-3.8,13.6*,-7.7
COc1ccc(Cn2nnnc2CN(Cc2cc3ccc(C)cc3[nH]c2=O)C2CCCC2)cc1,2.1,14.9*,-1.7,-326.8,-215.1,-6.1
N/C(COc1ncn(-c2ccccc2)n1)=N\S(=O)(=O)c1ccc(Cl)cc1Cl,0.1,0.1,-2.8,1.6,0.2,-4.8
COC(=O)CCCC1=CC2=CC(=O)C(C)(OC(=O)c3cccs3)C(=O)C2=CN1CCCCO (stereo unspecified),40.0*,0.3,2.4,-18.4,-9.1,0.1
Cc1ccccc1CS(=O)(=O)Cc1ccc(C(=O)Nc2ccccc2C)o1,nt,-0.3,-1.0,1.3,1.0,1.4
SMILES,CendR NRP1 mod,proKLK7 act,Tn6 DDE FP,PLC-beta3 inh,PLC-gamma1 inh,DDE Tn7 FP inh
COc1cccc(C=Cc2nccc3ccccc23)c1OC,25.4*,-0.5,6.4,-165.5,-127.6,1.6
COC/C=C/C1=CC2=CC(=O)C(C)(OC(=O)c3cnc4ccccc4n3)C(=O)C2=CN1CC1CC1 (stereo unspecified),29.3*,nt,nt,nt,nt,nt
O=C(c1ccc2ccccc2c1)C1CCCN(C(=O)c2cccnc2)C1 (stereo unspecified),-8.3,1.0,3.0,-31.5,-32.7,10.2
CCCCc1cc(=O)oc2cc(C)cc(OC(C)C(=O)NCC3CCC(C(=O)O)CC3)c12 (stereo unspecified),-11.9,5.1,-3.1,-39.1,-29.8,-11.8
COc1ccc(C)cc1NC(=O)CSc1nnc(-c2n[nH]c3c2CCC3)n1N,nt,-0.5,-2.1,-1.3,0.3,2.6
COCCN1C(=O)C2=C(C1=O)C1N(C)c3ccccc3[C@@]13C[C@@H](CO)N(S(=O)(=O)c1ccc(OC)cc1)C3=N2 (stereo partly specified),nt,-0.4,3.1,-0.5,-0.1,-0.5
Nc1ccc(-c2nc3ccccc3s2)cn1,-7.7,6.2,-5.5,-250.3,-150.0,0.6
C=C1CCN([C@@H](Cc2ccccc2)C(=O)Nc2ccc(OC)cc2)S(=O)(=O)c2ccccc21,27.1*,0.7,-5.6,7.7,1.5,3.3
Cc1ccccc1NC(=O)CCC(=O)OCC(=O)c1ccc(-c2ccccc2)cc1,26.8*,0.4,-4.2,-7.5,-1.7,2.1
COc1[nH]c(/N=C/c2ccccc2)c(C#N)c1C#N,-3.0,0.6,38.0*,-106.5,-99.0,5.8
Cc1ccc(CN2CCCCC(NC(=O)Nc3cccc([N+](=O)[O-])c3)C2=O)cc1 (stereo unspecified),nt,-0.5,-4.7,-0.2,0.0,6.4
Clc1ccc(SCCOCCN2CCOCC2)cc1,4.1,0.5,-6.3,-3.4,1.2,-2.0
CCCCCOc1ccc(N2C(=O)CC(N(O)c3ccccc3)C2=O)cc1 (stereo unspecified),-11.1,6.5,9.4,-4.1,-1.8,0.9
CCOc1ccc2[nH]c(O)c(NC(C)=O)c2c1,27.7*,0.9,-0.8,-18.2,-10.5,1.9
COc1ccc(Cn2cc(CN3CC=CS3(=O)=O)nn2)cc1,nt,0.2,4.0,-0.5,-0.8,-2.0
Oc1ccccc1C=Nn1c(-c2ccccc2F)n[nH]c1=S,nt,-4.1,3.5,-8.6,-6.9,0.0
